The source of these data is ChEMBL document CHEMBL1149634, “1-Acylthiosemicarbazides, 1,2,4-triazole-5(4H)-thiones, 1,3,4-thiadiazoles and hydrazones containing 5-methyl-2-benzoxazolinones: synthesis, analgesic-anti-inflammatory and antimicrobial activities” (2007).

≈ marks a conversion by molar mass, not a printed value.

The test system of assay [1] is Mus musculus. Description: Antiinflammatory activity against carrageenan-induced hind paw oedema in mouse assessed as inhibition of swelling thickness at 10 mg/kg, po after 180 mins. In kind it is functional. The conditions noted are these: 3 h. An outline of the steps:
(§1)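 Fasted mice (n = 5–6) were dosed orally with the sample in 0.5% CMC/water. One hour later, carrageenan (0.5 mg/25 µl in 154 mM saline) was injected subplantar into the right hind paw. The right-minus-left footpad thickness difference was measured with dial gauge callipers every 90 min over 6 h. Inhibition % is calculated versus vehicle control; mean ± SEM, Student's t test.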
A general note: Carrageenan injected into the paw causes an acute inflammation.

Assay [2] has as its system Mus musculus. Description: Antiinflammatory activity against carrageenan-induced hind paw oedema in mouse assessed as inhibition of swelling thickness at 10 mg/kg, po after 270 mins. The conditions noted are these: 4.5 h. In kind it is functional. The procedure, abridged:
as §1

Assay [3] deals with Mus musculus. Description: Antiinflammatory activity against carrageenan-induced hind paw oedema in mouse assessed as inhibition of swelling thickness at 10 mg/kg, po after 360 mins. The class given is functional. The conditions noted are these: 6 h. An outline of the steps:
as §1

The species entered for assay [4] is Mus musculus. Description: animal or person. The conditions noted are these: po, 1.5 h, read-out: Inhibition.
In assay [5] the test system is Mus musculus. In words: Analgesic activity in mouse assessed as inhibition of hind paw lick at 100 mg/kg, ip by hot plate test. The class given is functional. The conditions noted are these: route intraperitoneal.
The subject of assay [6] is Mus musculus. In words: Analgesic activity in mouse assessed as inhibition of acetic acid induced-abdominal writhing at 100 mg/kg, ip by Koster test. In kind it is functional. The conditions noted are these: Abdomen, route intraperitoneal.
For assay [7], the system named is Mus musculus. In words: Antiinflammatory activity against carrageenan-induced hind paw oedema in mouse assessed as inhibition of swelling thickness at 100 mg/kg, po after 90 mins. The conditions noted are these: 1.5 h. The class given is functional. An outline of the steps: as §1
Assay [8] relates to Mus musculus. In words: Antiinflammatory activity against carrageenan-induced hind paw oedema in mouse assessed as swelling thickness at 50 mg/kg, po after 90 mins. In kind it is functional. An outline of the steps: as §1
Assay [9] concerns Mus musculus. Description: Antiinflammatory activity against carrageenan-induced hind paw oedema in mouse assessed as inhibition of swelling thickness at 200 mg/kg, po after 90 mins. The conditions noted are these: 1.5 h. In kind it is functional. An outline of the steps: as §1
In assay [10] the test system is Mus musculus. Description: Antiinflammatory activity against carrageenan-induced hind paw oedema in mouse assessed as inhibition of swelling thickness at 100 mg/kg, po after 180 mins. In kind it is functional. The conditions noted are these: 3 h. An outline of the steps:
as §1

Assay [11] concerns Mus musculus. Description: Antiinflammatory activity against carrageenan-induced hind paw oedema in mouse assessed as swelling thickness at 50 mg/kg, po after 180 mins. In kind it is functional. An outline of the steps: as §1
Assay [12] concerns Mus musculus. Description: Antiinflammatory activity against carrageenan-induced hind paw oedema in mouse assessed as inhibition of swelling thickness at 200 mg/kg, po after 180 mins. The conditions noted are these: 3 h. In kind it is functional. An outline of the steps: as §1
Assay [13] concerns Mus musculus. In words: Antiinflammatory activity against carrageenan-induced hind paw oedema in mouse assessed as swelling thickness at 50 mg/kg, po after 270 mins. The class given is functional. An outline of the steps:
as §1

In assay [14] the test system is Mus musculus. In words: Antiinflammatory activity against carrageenan-induced hind paw oedema in mouse assessed as inhibition of swelling thickness at 100 mg/kg, po after 360 mins. The class given is functional. The conditions noted are these: 6 h. An outline of the steps:
as §1

The subject of assay [15] is Mus musculus. Description: Antiinflammatory activity against carrageenan-induced hind paw oedema in mouse assessed as swelling thickness at 50 mg/kg, po after 360 mins. In kind it is functional. The procedure, abridged: as §1
A further assay deals with Staphylococcus aureus. In words: Antibacterial activity against Staphylococcus aureus ATCC 29213 after 24 hrs by broth microdilution test. In kind it is functional. The conditions noted are these: ATCC 29213, 24 h. An outline of the steps: (§2)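 NCCLS broth microdilution in Mueller-Hinton broth with an inoculum of 5 × 10^5 cfu/mL. Compounds were dissolved in DMSO, diluted in sterile water, and tested as twofold dilutions from 512 to 0.5 µg/mL. Plates were incubated at 35 °C for 24 h. MIC is the lowest concentration preventing visible growth.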
(Dilution methods test growth across graded concentrations, often in twofold steps.)

The next assay relates to Enterococcus faecalis. In words: Antibacterial activity against Enterococcus faecalis ATCC 29212 after 24 hrs by broth microdilution test. The class given is functional. The conditions noted are these: ATCC 29212, 24 h. An outline of the steps: as §2
A further assay concerns Escherichia coli. Description: Antibacterial activity against Escherichia coli ATCC 25922 after 24 hrs by broth microdilution test. The conditions noted are these: ATCC 25922, 24 h. In kind it is functional. An outline of the steps: as §2
The test system of another assay is Pseudomonas aeruginosa. In words: Antibacterial activity against Pseudomonas aeruginosa ATCC 27853 after 24 hrs by broth microdilution test. The class given is functional. The conditions noted are these: ATCC 27853, 24 h. The procedure, abridged:
as §2

Another assay deals with Candida albicans. In words: Antifungal activity against Candida albicans ATCC 90028 after 48 hrs by broth microdilution test. In kind it is functional. The conditions noted are these: ATCC 90028, 48 h. The procedure, abridged:
(§3)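 Yeasts tested by NCCLS M27-A broth microdilution in RPMI 1640 (with L-glutamine, without sodium bicarbonate) with an inoculum of 0.5–2.5 × 10^3 cfu/mL. Compounds were prepared from DMSO solution diluted in water as twofold dilutions from 512 to 0.5 µg/mL. Plates were incubated at 35 °C for 48 h. MIC is the lowest concentration giving no visible growth.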

Another assay relates to Pichia kudriavzevii. Description: Antifungal activity against Candida krusei ATCC 6258 after 48 hrs by broth microdilution test. The class given is functional. The conditions noted are these: ATCC 6258, 48 h. An outline of the steps:
as §3

In another assay the test system is Candida parapsilosis. In words: Antifungal activity against Candida parapsilosis ATCC 22019 after 48 hrs by broth microdilution test. The conditions noted are these: Lodderomyces parapsilosis, ATCC 22019, 48 h. The class given is functional. An outline of the steps: as §3
Assay [16] relates to Mus musculus. Description: Antiinflammatory activity against carrageenan-induced hind paw oedema in mouse assessed as swelling thickness at 100 mg/kg, po after 270 mins. The class given is functional. The procedure, abridged: as §1
Assay [17] has as its system Mus musculus. Description: Antiinflammatory activity against carrageenan-induced hind paw oedema in mouse assessed as swelling thickness at 200 mg/kg, po after 270 mins. The class given is functional. An outline of the steps:
as §1

Assay [18] deals with Mus musculus. Description: Antiinflammatory activity against carrageenan-induced hind paw oedema in mouse assessed as swelling thickness at 200 mg/kg, po after 360 mins. In kind it is functional. The procedure, abridged:
as §1

For assay [19], the species on record is Mus musculus. In words: animal or person. The conditions noted are these: ip, read-out: Inhibition.

A word on the MIC: it is the lowest concentration that inhibits growth of the organism. Higher therefore signals a need for much substance.

Take `COc1ccc2c(c1)c(CC(=O)O)c(C)n2C(=O)c1ccc(Cl)cc1` [INDOMETHACIN]: the inhibition in vivo at 10 mg/kg in the assay with Mus musculus [1] was determined as 43%; in the assay with Mus musculus [2], 46.3%; in the assay with Mus musculus [3], 41.6%; in the assay filed under Mus musculus [4], 42%.
For the compound `Cc1ccc(/C=N/NC(=O)Cn2c(=O)oc3ccc(C)cc32)cc1`, the inhibition in vivo at 100 mg/kg in the assay with Mus musculus [5] was 52.9%; in the assay on Mus musculus [6], 77.8%; with Mus musculus [7] it was 69.7%; with Mus musculus [10], 9.4%; in the assay on Mus musculus [14] it was 12.6%. Further, the Activity came out at 73.8% with Mus musculus [8]; 86.8% in the assay on Mus musculus [11]; 103.8% in the assay with Mus musculus [13]; 98% in the assay on Mus musculus [15]; 92% in the assay with Mus musculus [16]; 89.1% in the assay on Mus musculus [17]. For the same compound, the Activity in the assay on Mus musculus [18] stood at 83.6%. Further, the inhibition in vivo at 200 mg/kg was determined as 17.1% in the assay with Mus musculus [9] and 33.3% with Mus musculus [12]. Besides, the MIC against Staphylococcus aureus came out at 512 mg/L (≈ 1580 µM); against Enterococcus faecalis it was 256 mg/L (≈ 792 µM); against Escherichia coli, 128 mg/L (≈ 396 µM); against Pseudomonas aeruginosa, 256 mg/L (≈ 792 µM); in the assay on Candida albicans, 128 mg/L (≈ 396 µM); with Pichia kudriavzevii it was 128 mg/L (≈ 396 µM). Besides, the MIC in the assay on Candida parapsilosis is 128 mg/L (≈ 396 µM).
As for `CN1CC[C@]23c4c5ccc(O)c4O[C@H]2[C@@H](O)C=C[C@H]3[C@H]1C5` [MORPHINE], the inhibition in vivo at 10 mg/kg in the assay listed under Mus musculus [19] is 50.7%.
